This passage reports MIC results from ChEMBL document CHEMBL1629439, “High-throughput identification of antibacterials against methicillin-resistant Staphylococcus aureus (MRSA) and the transglycosylase” (Bioorg Med Chem, 2010).

As a reminder, the MIC is the lowest concentration found to suppress growth.

Assay [1] has as its system Staphylococcus aureus. Put plainly: Antimicrobial activity against Staphylococcus aureus ATCC 29213 after 18 to 24 hrs by alamar blue assay.
The test system of assay [2] is Stenotrophomonas maltophilia. Put plainly: Antimicrobial activity against Stenotrophomonas maltophilia ATCC 13637 after 18 to 24 hrs by alamar blue assay. Type of assay: functional. Conditions: Stenotrophomonas maltophilia, ATCC 13637; read-out: MIC. In short, it runs like this:
(§1)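 Broth microdilution per NCCLS in Mueller-Hinton broth, 8-point twofold dilutions, 384-well format. Exponential-phase cells at 5 × 10^5 cells/ml incubated with compound 18–24 h at 37 °C, then 20% Alamar blue added and fluorescence read. MIC90 taken as the lowest concentration preventing at least 90% bacterial growth.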

The test system of another assay is Escherichia coli. Put plainly: Antimicrobial activity against Escherichia coli ATCC […] after 18 to 24 hrs by alamar blue assay. The assay is classed as functional. Conditions: Escherichia coli; read-out: MIC. The essentials: as §1
A general note: The colour change of resazurin is a common sign of viable cells or microbes.

Assay [3] concerns Mycolicibacterium smegmatis. Put plainly: Antimicrobial activity against Mycobacterium smegmatis BCRC 11565 after 18 to 24 hrs by alamar blue assay. Type of assay: functional. The settings on record: Mycolicibacterium smegmatis, BCRC 11565; read-out: MIC. The essentials: as §1
The subject of assay [4] is Staphylococcus aureus. Put plainly: Antimicrobial activity against methicillin-resistant Staphylococcus aureus ATCC 33592 after 18 to 24 hrs by alamar blue assay. The assay is classed as functional. Conditions: Staphylococcus aureus, ATCC 33592; read-out: MIC. In short, it runs like this:
(§2)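 Broth microdilution per NCCLS standard, Mueller-Hinton broth, 8-point twofold dilutions; exponentially growing cells at 5 10^5 cells/ml with compound, 18–24 h at 37 C; 20% Alamar blue added, fluorescence read; MIC90 taken as lowest concentration preventing at least 90% growth.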

In assay [5] the test system is Staphylococcus aureus. Briefly: Antimicrobial activity against oxacillin- and methicillin-resistant Staphylococcus aureus isolate Sa-OXA-R2 after 18 to 24 hrs by alamar blue assay. The assay is classed as functional. The essentials: as §2
Assay [6] concerns Staphylococcus aureus. Put plainly: Antimicrobial activity against methicillin-resistant Staphylococcus aureus isolate NTUH4722 after 18 to 24 hrs by alamar blue assay. The assay is classed as functional. The essentials:
as §2

The test system of another assay is Serratia marcescens. Put plainly: Antimicrobial activity against Serratia marcescens ATCC 14756 after 18 to 24 hrs by alamar blue assay. The assay is classed as functional. Conditions: Serratia marcescens, ATCC 14756; read-out: MIC. In short, it runs like this:
as §1

The subject of a further assay is Pseudomonas aeruginosa. Briefly: Antimicrobial activity against Pseudomonas aeruginosa ATCC 25619 after 18 to 24 hrs by alamar blue assay. Type of assay: functional. Conditions: Pseudomonas aeruginosa, ATCC 25619; read-out: MIC. The essentials: as §1
Another assay deals with Acinetobacter baumannii. Briefly: Antimicrobial activity against Acinetobacter baumannii ATCC 49139 after 18 to 24 hrs by alamar blue assay. Type of assay: functional. Conditions: Acinetobacter baumannii, ATCC 49139; read-out: MIC. The essentials: as §1
Another assay relates to Bacillus subtilis. Put plainly: Antimicrobial activity against Bacillus subtilis ATCC 23857 after 18 to 24 hrs by alamar blue assay. The assay is classed as functional. The essentials: as §1

Values after ≈ are worked out from the molar mass of the structure shown.

Regarding `Cc1ccc(N2C(=O)c3ccc([N+](=O)[O-])c4c([N+](=O)[O-])ccc(c34)C2=O)cc1`, the MIC was 5 mg/L (≈ 13.3 µM) with Staphylococcus aureus [1]; over 256 mg/L in assay [2]; over 256 mg/L in the assay on Escherichia coli; 4 mg/L (≈ 10.6 µM) in assay [3]; 2.5 mg/L (≈ 6.63 µM) in the assay on Staphylococcus aureus [4]; 2.5 mg/L (≈ 6.63 µM) against Staphylococcus aureus [5]. In addition, the MIC with Staphylococcus aureus [6] is 2.5 mg/L (≈ 6.63 µM); with Serratia marcescens it was over 256 mg/L; with Pseudomonas aeruginosa, over 256 mg/L; in the assay on Acinetobacter baumannii it was over 256 mg/L; against Bacillus subtilis, 4 mg/L (≈ 10.6 µM).

`NC(=O)c1oc2ccccc2c1NC(=O)c1ccc([N+](=O)[O-])o1`: the MIC is 2 mg/L (≈ 6.34 µM) with Staphylococcus aureus [1]; 32 mg/L (≈ 102 µM) in assay [2]; 256 mg/L (≈ 812 µM) in the assay on Escherichia coli; 0.5 mg/L (≈ 1.59 µM) in assay [3]; 0.5 mg/L (≈ 1.59 µM) with Staphylococcus aureus [4]; 2 mg/L (≈ 6.34 µM) against Staphylococcus aureus [5]. Further, the MIC in the assay with Staphylococcus aureus [6] was 0.5 mg/L (≈ 1.59 µM); in the assay on Serratia marcescens, 32 mg/L (≈ 102 µM); in the assay on Pseudomonas aeruginosa, 128 mg/L (≈ 406 µM); in the assay on Acinetobacter baumannii it was 12 mg/L (≈ 38.1 µM); against Bacillus subtilis, 0.06 mg/L (≈ 0.19 µM).

In the case of `O=C(Nc1cccc(-c2nc3ncccc3o2)c1)c1ccc([N+](=O)[O-])o1`, the MIC came to 4 mg/L (≈ 11.4 µM) against Staphylococcus aureus [1]; 32 mg/L (≈ 91.4 µM) in assay [2]; 256 mg/L (≈ 731 µM) in the assay on Escherichia coli; 0.5 mg/L (≈ 1.43 µM) in assay [3]; 4 mg/L (≈ 11.4 µM) in the assay on Staphylococcus aureus [4]; 2 mg/L (≈ 5.71 µM) against Staphylococcus aureus [5]. Also, the MIC against Staphylococcus aureus [6] turned out to be 2 mg/L (≈ 5.71 µM); in the assay on Serratia marcescens, 32 mg/L (≈ 91.4 µM); in the assay with Pseudomonas aeruginosa, 128 mg/L (≈ 365 µM); with Acinetobacter baumannii, 12 mg/L (≈ 34.3 µM); in the assay on Bacillus subtilis, 0.06 mg/L (≈ 0.171 µM).

For `CNC(=O)c1ccsc1NC(=O)c1ccc([N+](=O)[O-])o1`, the MIC against Staphylococcus aureus [1] is 2 mg/L (≈ 6.77 µM); in assay [2] it was 32 mg/L (≈ 108 µM); in the assay with Escherichia coli, 256 mg/L (≈ 867 µM); in assay [3], 0.5 mg/L (≈ 1.69 µM); in the assay with Staphylococcus aureus [4], 0.5 mg/L (≈ 1.69 µM); in the assay with Staphylococcus aureus [5] it was 0.5 mg/L (≈ 1.69 µM). Further, the MIC against Staphylococcus aureus [6] stood at 0.5 mg/L (≈ 1.69 µM); in the assay on Serratia marcescens it was 32 mg/L (≈ 108 µM); in the assay with Pseudomonas aeruginosa, 128 mg/L (≈ 433 µM); with Acinetobacter baumannii it was 12 mg/L (≈ 40.6 µM); in the assay with Bacillus subtilis, 0.06 mg/L (≈ 0.203 µM).

For `Cc1c(CC(=O)O)c(=O)oc2c(C)c3occ(-c4ccc(Br)cc4)c3cc12`, the MIC against Staphylococcus aureus [1] is 2 mg/L (≈ 4.68 µM); in assay [2], over 256 mg/L; in the assay on Escherichia coli it was over 256 mg/L; in assay [3] it was 1 mg/L (≈ 2.34 µM); with Staphylococcus aureus [4], 2 mg/L (≈ 4.68 µM); in the assay with Staphylococcus aureus [5], 2 mg/L (≈ 4.68 µM). In addition, the MIC was 16 mg/L (≈ 37.4 µM) in the assay on Staphylococcus aureus [6]; over 256 mg/L in the assay on Serratia marcescens; over 256 mg/L in the assay on Pseudomonas aeruginosa; over 256 mg/L in the assay with Acinetobacter baumannii; over 64 mg/L with Bacillus subtilis.

With `CSc1ccccc1-c1nnc(NC(=O)c2nc3ccccc3s2)o1`, the MIC was 4 mg/L (≈ 10.9 µM) against Staphylococcus aureus [1]; over 256 mg/L in assay [2]; over 256 mg/L in the assay on Escherichia coli; 0.5 mg/L (≈ 1.36 µM) in assay [3]; 2 mg/L (≈ 5.43 µM) in the assay on Staphylococcus aureus [4]; 4 mg/L (≈ 10.9 µM) in the assay on Staphylococcus aureus [5]. The MIC was 2 mg/L (≈ 5.43 µM) against Staphylococcus aureus [6]; over 256 mg/L in the assay with Serratia marcescens; over 256 mg/L in the assay on Pseudomonas aeruginosa; over 256 mg/L with Acinetobacter baumannii; 0.5 mg/L (≈ 1.36 µM) against Bacillus subtilis.

Turning to `O=c1c2ccccc2nc(/C=C/c2ccc([N+](=O)[O-])o2)n1CCCO`, the MIC in the assay with Staphylococcus aureus [1] is 2 mg/L (≈ 5.86 µM); in assay [2] it was over 256 mg/L; in the assay with Escherichia coli it was 16 mg/L (≈ 46.9 µM); in assay [3], 1 mg/L (≈ 2.93 µM); with Staphylococcus aureus [4], 2 mg/L (≈ 5.86 µM); in the assay with Staphylococcus aureus [5], 2 mg/L (≈ 5.86 µM). In addition, the MIC in the assay with Staphylococcus aureus [6] is 2 mg/L (≈ 5.86 µM); in the assay on Serratia marcescens, over 256 mg/L; in the assay on Pseudomonas aeruginosa, 2 mg/L (≈ 5.86 µM); with Acinetobacter baumannii it was over 256 mg/L; against Bacillus subtilis it was under 0.03 mg/L.

As for `O=C(Nc1cccc2c1C(=O)NC2=O)c1ccc([N+](=O)[O-])o1`, the MIC against Staphylococcus aureus [1] is 4 mg/L (≈ 13.3 µM); in [2], 32 mg/L (≈ 106 µM); in the assay with Escherichia coli it was 256 mg/L (≈ 850 µM); in assay [3], 0.5 mg/L (≈ 1.66 µM); in the assay on Staphylococcus aureus [4], 1 mg/L (≈ 3.32 µM); against Staphylococcus aureus [5], 2 mg/L (≈ 6.64 µM). The MIC is 2 mg/L (≈ 6.64 µM) against Staphylococcus aureus [6]; 32 mg/L (≈ 106 µM) in the assay on Serratia marcescens; 128 mg/L (≈ 425 µM) in the assay on Pseudomonas aeruginosa; 12 mg/L (≈ 39.8 µM) in the assay with Acinetobacter baumannii; 0.06 mg/L (≈ 0.199 µM) with Bacillus subtilis.

Turning to `O=C(Nc1ccc(Cl)c(S(=O)(=O)Nc2cccc(Cl)c2)c1)c1ccc([N+](=O)[O-])o1`, the MIC in the assay on Staphylococcus aureus [1] amounted to 1.5 mg/L (≈ 3.29 µM); in assay [2] it was 32 mg/L (≈ 70.1 µM); with Escherichia coli, 256 mg/L (≈ 561 µM); in [3] it was 0.5 mg/L (≈ 1.1 µM); in the assay with Staphylococcus aureus [4], 1.5 mg/L (≈ 3.29 µM); in the assay on Staphylococcus aureus [5], 1.5 mg/L (≈ 3.29 µM). Besides, the MIC in the assay with Staphylococcus aureus [6] was 1.5 mg/L (≈ 3.29 µM); in the assay on Serratia marcescens it was 32 mg/L (≈ 70.1 µM); in the assay with Pseudomonas aeruginosa it was 128 mg/L (≈ 281 µM); in the assay on Acinetobacter baumannii, 12 mg/L (≈ 26.3 µM); against Bacillus subtilis, 0.06 mg/L (≈ 0.132 µM).
